Reference: ChEMBL document CHEMBL5678802, “Small-molecule p21-activated kinase inhibitor PF-3758309 is a potent inhibitor of oncogenic signaling and tumor growth” (Proc Natl Acad Sci U S A, 2010)

How the values were obtained:
[1] = Antiproliferative activity against human PaTu 8988s cells assessed as inhibition of cell proliferation incubated for 3 days by CellTiter-Glo Luminescent Cell Viability Assay; format: functional, cell-based; details: 72 h
Summary of the method: (§1)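 Cells of each line were plated in 384-well plates on day 1 and exposed to compound from day 2 for 3 days. On day 5 all medium was aspirated. Viable cell number was read by CellTiter-Glo luminescence, which quantifies cellular ATP.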

[2] = system: NCI-H716; test: Antiproliferative activity against human NCI-H716 cells assessed as inhibition of cell proliferation incubated for 3 days by CellTiter-Glo Luminescent Cell Viability Assay; format: functional, cell-based; details: NCI-H716, 72 h; summary of the method: as §1
[3] = system: HPAF-II; test: Antiproliferative activity against human HPAF-II cells assessed as inhibition of cell proliferation incubated for 3 days by CellTiter-Glo Luminescent Cell Viability Assay; format: functional, cell-based; details: 72 h
Summary of the method: (§2)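 Cancer cell lines seeded in 384-well plates on day 1; compound added on day 2 and left for 3 days. On day 5 all medium was aspirated, and viable cells were quantified by CellTiter-Glo luminescence, which measures cellular ATP. Dose-dependent effects on proliferation were determined.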

[4] = molecular target: T1, cGMP-dependent protein kinase 1 (Homo sapiens, UniProt Q13976); test: Inhibition of human PRKG1 in presence of ATP
T1 sequence (Q13976 whole entry): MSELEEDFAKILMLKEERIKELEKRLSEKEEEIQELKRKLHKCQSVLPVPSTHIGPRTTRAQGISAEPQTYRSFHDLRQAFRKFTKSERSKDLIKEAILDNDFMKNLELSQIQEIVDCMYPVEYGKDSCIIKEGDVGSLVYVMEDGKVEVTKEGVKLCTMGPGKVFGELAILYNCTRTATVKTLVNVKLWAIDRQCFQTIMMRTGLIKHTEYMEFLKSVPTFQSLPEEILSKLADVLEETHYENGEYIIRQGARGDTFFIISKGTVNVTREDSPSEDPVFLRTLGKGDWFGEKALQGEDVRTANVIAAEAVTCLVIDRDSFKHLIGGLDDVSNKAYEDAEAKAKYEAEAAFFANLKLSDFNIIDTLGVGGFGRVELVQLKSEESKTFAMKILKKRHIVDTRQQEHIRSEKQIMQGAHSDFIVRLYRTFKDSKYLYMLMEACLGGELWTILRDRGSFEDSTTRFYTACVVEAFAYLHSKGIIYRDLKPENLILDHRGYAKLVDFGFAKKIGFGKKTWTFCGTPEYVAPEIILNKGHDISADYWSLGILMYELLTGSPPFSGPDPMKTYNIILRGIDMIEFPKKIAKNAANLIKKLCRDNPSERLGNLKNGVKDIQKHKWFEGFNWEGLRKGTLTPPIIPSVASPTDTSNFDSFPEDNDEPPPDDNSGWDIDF

[5] = system: PSN1; test: Antiproliferative activity against human PSN1 cells assessed as inhibition of cell proliferation incubated for 3 days by CellTiter-Glo Luminescent Cell Viability Assay; format: functional, cell-based; details: PSN1, 72 h; summary of the method: as §1
[6] = system: MDA-MB-453; test: Antiproliferative activity against human MDA-MB-453 cells assessed as inhibition of cell proliferation incubated for 3 days by CellTiter-Glo Luminescent Cell Viability Assay; format: functional, cell-based; details: MDA-MB-453, 72 h; summary of the method: as §2
[7] = molecular target: T2, Tyrosine-protein kinase Yes (Homo sapiens, UniProt P07947); test: Inhibition of human YES1 in presence of ATP
Target sequence in this assay (P07947 whole entry): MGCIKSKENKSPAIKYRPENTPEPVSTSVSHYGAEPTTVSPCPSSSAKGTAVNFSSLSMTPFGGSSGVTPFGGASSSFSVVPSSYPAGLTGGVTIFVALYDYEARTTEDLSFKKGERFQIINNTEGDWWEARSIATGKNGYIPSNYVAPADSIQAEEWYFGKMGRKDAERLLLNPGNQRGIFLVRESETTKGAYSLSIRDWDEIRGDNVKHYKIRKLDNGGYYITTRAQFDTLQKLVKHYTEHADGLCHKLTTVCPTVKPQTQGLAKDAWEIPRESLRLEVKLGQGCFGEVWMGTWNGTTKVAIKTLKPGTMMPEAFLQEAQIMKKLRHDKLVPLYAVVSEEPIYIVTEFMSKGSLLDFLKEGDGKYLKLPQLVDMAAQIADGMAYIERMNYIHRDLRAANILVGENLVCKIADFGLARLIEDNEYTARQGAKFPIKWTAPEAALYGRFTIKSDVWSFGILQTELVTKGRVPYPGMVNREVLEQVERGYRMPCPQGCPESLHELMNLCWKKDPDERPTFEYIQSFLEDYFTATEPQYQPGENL

[8] = system: DLD-1; test: Antitumor activity against PAK4 -/+ human DLD-1 cells xenografted in nude mouse assessed as tumor growth inhibition at 10 mg/kg, po administered once daily for 9 to 18 days relative to control; format: functional; details: time 9-18 day, read-out: TGI
Summary of the method: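 Tumor cells were implanted s.c. into the right flank of female nu/nu nude mice aged 6–8 weeks. Animals were randomized into treatment groups once tumors were established (example: day 8 postimplant, about 170 mm3, animals >22 g). Compound in 0.5% methylcellulose was given by oral gavage. Tumors were measured with calipers two to three times per week.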

[9] = molecular target: RAC-gamma serine/threonine-protein kinase (Homo sapiens, UniProt Q9Y243); test: Inhibition of human AKT3 in presence of ATP relative to control; details: concentration not given here
Sequence of RAC-gamma serine/threonine-protein kinase (Q9Y243 whole entry): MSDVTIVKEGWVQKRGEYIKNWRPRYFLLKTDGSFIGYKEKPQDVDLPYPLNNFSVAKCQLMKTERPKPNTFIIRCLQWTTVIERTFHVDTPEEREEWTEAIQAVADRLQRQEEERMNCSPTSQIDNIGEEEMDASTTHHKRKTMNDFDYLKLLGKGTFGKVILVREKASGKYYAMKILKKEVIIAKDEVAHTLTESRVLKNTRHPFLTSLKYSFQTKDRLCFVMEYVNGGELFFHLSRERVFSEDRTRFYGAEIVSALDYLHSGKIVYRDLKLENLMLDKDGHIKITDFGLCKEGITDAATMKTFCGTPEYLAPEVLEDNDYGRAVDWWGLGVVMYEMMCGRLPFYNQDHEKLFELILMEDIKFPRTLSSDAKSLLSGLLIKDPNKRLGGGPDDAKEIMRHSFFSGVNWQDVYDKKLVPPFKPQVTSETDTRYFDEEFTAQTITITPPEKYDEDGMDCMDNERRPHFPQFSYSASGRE

[10] = molecular target: T3, Receptor-type tyrosine-protein kinase FLT3 (Homo sapiens, UniProt P36888); test: Inhibition of human FLT3 in presence of ATP by cellular assay
T3 sequence (P36888 whole entry): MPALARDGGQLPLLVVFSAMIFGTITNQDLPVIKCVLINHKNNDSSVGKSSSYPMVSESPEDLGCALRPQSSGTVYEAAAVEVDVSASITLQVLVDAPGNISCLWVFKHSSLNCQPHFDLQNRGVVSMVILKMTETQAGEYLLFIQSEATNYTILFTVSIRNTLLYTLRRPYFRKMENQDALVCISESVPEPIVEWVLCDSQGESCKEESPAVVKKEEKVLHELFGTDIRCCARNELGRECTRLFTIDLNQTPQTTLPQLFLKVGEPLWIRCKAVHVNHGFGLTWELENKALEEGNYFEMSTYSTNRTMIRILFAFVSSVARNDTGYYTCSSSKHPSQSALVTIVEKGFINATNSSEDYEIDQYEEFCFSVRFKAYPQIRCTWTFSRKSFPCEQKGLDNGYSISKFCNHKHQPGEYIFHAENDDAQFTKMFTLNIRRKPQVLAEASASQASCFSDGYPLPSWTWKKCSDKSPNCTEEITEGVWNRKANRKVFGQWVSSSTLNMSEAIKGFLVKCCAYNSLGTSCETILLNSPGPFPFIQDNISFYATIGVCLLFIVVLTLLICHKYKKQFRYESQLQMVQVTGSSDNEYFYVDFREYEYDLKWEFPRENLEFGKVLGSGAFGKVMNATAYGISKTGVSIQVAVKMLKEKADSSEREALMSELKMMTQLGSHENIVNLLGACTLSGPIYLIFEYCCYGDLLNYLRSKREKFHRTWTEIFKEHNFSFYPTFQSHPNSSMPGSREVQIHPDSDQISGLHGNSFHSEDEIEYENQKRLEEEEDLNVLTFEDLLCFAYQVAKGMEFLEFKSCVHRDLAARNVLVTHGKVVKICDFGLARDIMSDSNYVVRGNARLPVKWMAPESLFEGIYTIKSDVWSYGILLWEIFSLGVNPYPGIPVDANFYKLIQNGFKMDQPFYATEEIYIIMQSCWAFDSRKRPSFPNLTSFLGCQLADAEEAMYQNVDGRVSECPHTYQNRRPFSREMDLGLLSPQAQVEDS

[11] = molecular target: T2, Tyrosine-protein kinase Yes; test: Inhibition of human YES1 in presence of ATP relative to control; details: concentration not given here
Target sequence in this assay (P07947 2-543 limits assumed): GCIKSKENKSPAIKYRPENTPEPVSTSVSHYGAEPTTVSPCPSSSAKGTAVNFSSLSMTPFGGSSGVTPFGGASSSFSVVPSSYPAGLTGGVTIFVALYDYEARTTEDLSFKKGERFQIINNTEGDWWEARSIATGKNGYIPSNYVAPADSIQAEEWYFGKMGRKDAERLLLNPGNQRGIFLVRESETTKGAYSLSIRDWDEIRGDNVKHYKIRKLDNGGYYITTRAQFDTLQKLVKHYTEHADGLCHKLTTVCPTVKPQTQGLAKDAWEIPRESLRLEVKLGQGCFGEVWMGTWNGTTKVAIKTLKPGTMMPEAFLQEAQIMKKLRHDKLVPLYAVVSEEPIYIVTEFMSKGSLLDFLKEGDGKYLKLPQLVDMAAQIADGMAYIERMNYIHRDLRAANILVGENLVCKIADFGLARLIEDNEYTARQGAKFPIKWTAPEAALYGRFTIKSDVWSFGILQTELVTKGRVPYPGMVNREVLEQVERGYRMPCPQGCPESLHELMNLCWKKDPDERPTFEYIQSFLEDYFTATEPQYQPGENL

[12] = system: NCI-H226; test: Antiproliferative activity against human NCI-H226 cells assessed as inhibition of cell proliferation incubated for 3 days by CellTiter-Glo Luminescent Cell Viability Assay; format: functional, cell-based; details: NCI-H226, 72 h; summary of the method: as §1
[13] = system: NCI-H2347; test: Antiproliferative activity against human NCI-H2347 cells assessed as inhibition of cell proliferation incubated for 3 days by CellTiter-Glo Luminescent Cell Viability Assay; format: functional, cell-based; details: NCI-H2347, 72 h; summary of the method: as §1
[14] = system: PANC-08-13; test: Antiproliferative activity against human PANC-08-13 cells assessed as inhibition of cell proliferation incubated for 3 days by CellTiter-Glo Luminescent Cell Viability Assay; format: functional, cell-based; details: PANC-08-13, 72 h; summary of the method: as §1

- IC50 [2]: 11 nM
- IC50 [4]: 34 nM
- IC50 [6]: 13.3 nM
- IC50 [7]: 47 nM
- inhibition [9]: 74%
- IC50 [10]: 407 nM
- inhibition [11]: 92%
- IC50 [12]: 9.3 nM
- IC50 [13]: 2 nM
- IC50 [14]: 12 nM
Compound: Cc1nc(Nc2n[nH]c3c2CN(C(=O)N[C@H](CN(C)C)c2ccccc2)C3(C)C)c2sccc2n1 [PF-03758309]
- IC50 [1]: 738 nM
- IC50 [3]: 517 nM
- IC50 [5]: 34 nM
- inhibition in vivo at 10 mg/kg [8]: 0%
